Among the data in ChEMBL document CHEMBL3808283, “Biological Characterization and in Vivo Assessment of the Activity of a New Synthetic Macrocyclic Antifungal Compound” (J Med Chem, 2016) are Activity, Drug transport and MIC values, retold here.

Values after ≈ are worked out from the molar mass of the structure shown. Active and inactive are the calls of the source. No cut-off for these calls is given here.

Broadly, the MIC is the least concentration at which growth counts as inhibited.

Data set [1] concerns Candida albicans. In words: Antifungal activity against Candida albicans isolate DSY654 harboring CDR1/2 deletion mutant at 100 ug/ml by serial dilution assay. In kind it is functional, organism-based. A digest of the protocol:
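Spot dilution assay: C. albicans cells 10-fold serially diluted from 2 × 10^7 cells/mL, with 5 µL of each dilution spotted onto YEPD agar plates containing the drug.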

A short description of data set [2]: Drug transport in Candida albicans ATCC 60193 assessed as ABC transpoter-mediated drug accumulation at 5 to 80 uM after 24 hrs by confocal microscopic analysis. Type of data set: ADME.
Data set [3] is described as follows: Drug transport in Cryptococcus neoformans assessed as ABC transpoter-mediated drug accumulation at 5 to 80 uM after 24 hrs by confocal microscopic analysis. Type of data set: ADME.
In data set [4] the test system is Candida albicans. Put plainly: Antifungal activity against Candida albicans ATCC 60193 up to 96 hrs by broth dilution assay. The note with it: ATCC 60193, 96 h. In kind it is functional. A general note: In broth dilution the organism is exposed to a series of concentrations in liquid medium.
The nature of data set [5]: Drug transport in Cryptococcus neoformans assessed as ABC transpoter-mediated drug accumulation in cytoplasm at 40 uM after 48 hrs by confocal microscopic analysis. Type of data set: ADME. The method in brief: (§1)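 C. albicans ATCC 60193 or Cry. neoformans treated 48 h with the fluorescent probe at 40 µM from a DMSO solution. Cells were washed twice in PBS, fixed in 4% formaldehyde for 30 min at 4 °C, washed again, spotted on glass slides, dried and mounted. Examined by confocal microscopy, with visible, fluorescent and merged images compared against untreated cells.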

Data set [6] in a line: Drug transport in Cryptococcus neoformans with damaged cell wall assessed as ABC transpoter-mediated drug accumulation in cytoplasm at 40 uM after 48 hrs by confocal microscopic analysis. In kind it is ADME. A digest of the protocol: as §1
Data set [7] is described as follows: Drug transport in Candida albicans ATCC 60193 with damaged cell wall assessed as ABC transpoter-mediated drug accumulation in cytoplasm at 40 uM after 48 hrs by confocal microscopic analysis. Type of data set: ADME. A digest of the protocol:
as §1

Data set [8] in a line: Drug transport in Candida albicans ATCC 60193 assessed as ABC transpoter-mediated drug accumulation in cytoplasm at 40 uM after 48 hrs by confocal microscopic analysis. In kind it is ADME. A digest of the protocol:
as §1

Data set [9] concerns Candida albicans. Put plainly: Antifungal activity against azole-susceptible Candida albicans isolate DSY294 in immunocompetent Balb/c mouse candidiasis model assessed as reduction in CFU count in kidney at 8 mg/kg/day, ip regime measured on day 7 post infection. In kind it is functional, organism-based. A digest of the protocol: (§2)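 Immunocompetent BALB/c mice, 10 per strain group, received 7 × 10^4 CFU of C. albicans in 200 µL saline via the lateral vein. Fluconazole was given i.p. at 8 mg/kg/day. On day 7, spleen and kidneys were weighed, homogenized, and plated on YPD agar (2 days, 30 °C) for CFU per gram of organ. Analysis used Wilcoxon rank-sum, P<0.05.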

In data set [10] the test system is Candida albicans. In words: Antifungal activity against azole-susceptible Candida albicans isolate DSY294 in immunocompetent Balb/c mouse candidiasis model assessed as reduction in CFU count in spleen at 8 mg/kg/day, ip regime measured on day 7 post infection. In kind it is functional, organism-based. The method in brief: as §2
Data set [11] deals with Candida albicans. In words: Antifungal activity against fluconazole-susceptible Candida albicans ATCC 90028 in immunocompetent Balb/c mouse candidiasis model assessed as reduction in CFU count in spleen at 8 mg/kg/day, ip regime measured on day 7 post infection. In kind it is functional, organism-based. A digest of the protocol: as §2
Data set [12] relates to Candida albicans. Put plainly: Antifungal activity against fluconazole-susceptible Candida albicans ATCC 90028 in immunocompetent Balb/c mouse candidiasis model assessed as reduction in CFU count in kidney at 8 mg/kg/day, ip regime measured on day 7 post infection. Type of data set: functional, organism-based. A digest of the protocol:
as §2

In the case of `OCCN1CCN(CCCN2c3ccccc3Sc3ccc(C(F)(F)F)cc32)CC1`, in the data set on Candida albicans [1], the result was Active.
Consider `CN(C)c1cccc2c(S(=O)(=O)NC(=N)NCCCCCCCCN3CCCCCCCCNC(=N)NC3=O)cccc12`, for which the Drug transport entry in data set [2] and in data set [3] was “Active” each time. In the data set with Candida albicans [4], this molecule had an MIC above 125 µM.
Consider `C/C=C/CNC(=N)NCCCCCCCCN1CCCCCCOc2cc(OCCCNC(=S)Nc3ccc4c(c3)C(=O)OC43c4ccc(O)cc4Oc4cc(O)ccc43)ccc2CNC(=N)NC1=O`, for which the Drug transport entry is reported as “Active” in data set [5], “Not Active” in data set [6], “Not Active” in data set [7] and “Active” in data set [8]. In the data set on Candida albicans [4], this molecule displayed a minimum inhibitory concentration (MIC) of 80 µM (≈ 78.1 µg/mL).
`OC(Cn1cncn1)(Cn1cncn1)c1ccc(F)cc1F`: the result in the data set on Candida albicans [9], with Candida albicans [10], in the data set with Candida albicans [11] and in the data set on Candida albicans [12] was Active.
For the molecule `CN(C)c1cccc2c(S(=O)(=O)NCCCCCCCCN3CCCCCCCCNC(=N)NC3=O)cccc12`, the Drug transport result in data set [2] and in data set [3] was “Active” each time. The molecule also showed a minimal inhibitory concentration (MIC) in the data set with Candida albicans [4] above 125 µM.
